From ChEMBL document CHEMBL3233006 (J Med Chem, 2014)
Active and inactive are the calls of the source. The calls are words filed in the database; no cut-off is given here.

Key:
[1] = system: SK-MEL-28; test: cells; format: functional, cell-based; details: Homo sapiens, SK-MEL-28, 68 h
[2] = molecular target: Serine/threonine-protein kinase B-raf (Homo sapiens, UniProt P15056, V600E); test: Inhibition of BRAF V600E mutant (unknown origin) after 1 to 1.5 hrs by FRET-based Z'-Lyte assay
Procedure, shortened: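 Z′-Lyte FRET cascade assay in 10 μL. Incubated 1 h at room temperature, then development reagent 1 h, then stop reagent. Controls: phospho-peptide, no ATP, and 4% DMSO solution. Means of 2 independent experiments.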

[3] = cells; format: functional; details: Homo sapiens, 68 h
[4] = molecular target: T1, Epidermal growth factor receptor (Homo sapiens, UniProt P00533); test: Inhibition of EGFR (unknown origin) after 1 to 1.5 hrs by FRET-based Z'-Lyte assay
T1 sequence (P00533 whole entry): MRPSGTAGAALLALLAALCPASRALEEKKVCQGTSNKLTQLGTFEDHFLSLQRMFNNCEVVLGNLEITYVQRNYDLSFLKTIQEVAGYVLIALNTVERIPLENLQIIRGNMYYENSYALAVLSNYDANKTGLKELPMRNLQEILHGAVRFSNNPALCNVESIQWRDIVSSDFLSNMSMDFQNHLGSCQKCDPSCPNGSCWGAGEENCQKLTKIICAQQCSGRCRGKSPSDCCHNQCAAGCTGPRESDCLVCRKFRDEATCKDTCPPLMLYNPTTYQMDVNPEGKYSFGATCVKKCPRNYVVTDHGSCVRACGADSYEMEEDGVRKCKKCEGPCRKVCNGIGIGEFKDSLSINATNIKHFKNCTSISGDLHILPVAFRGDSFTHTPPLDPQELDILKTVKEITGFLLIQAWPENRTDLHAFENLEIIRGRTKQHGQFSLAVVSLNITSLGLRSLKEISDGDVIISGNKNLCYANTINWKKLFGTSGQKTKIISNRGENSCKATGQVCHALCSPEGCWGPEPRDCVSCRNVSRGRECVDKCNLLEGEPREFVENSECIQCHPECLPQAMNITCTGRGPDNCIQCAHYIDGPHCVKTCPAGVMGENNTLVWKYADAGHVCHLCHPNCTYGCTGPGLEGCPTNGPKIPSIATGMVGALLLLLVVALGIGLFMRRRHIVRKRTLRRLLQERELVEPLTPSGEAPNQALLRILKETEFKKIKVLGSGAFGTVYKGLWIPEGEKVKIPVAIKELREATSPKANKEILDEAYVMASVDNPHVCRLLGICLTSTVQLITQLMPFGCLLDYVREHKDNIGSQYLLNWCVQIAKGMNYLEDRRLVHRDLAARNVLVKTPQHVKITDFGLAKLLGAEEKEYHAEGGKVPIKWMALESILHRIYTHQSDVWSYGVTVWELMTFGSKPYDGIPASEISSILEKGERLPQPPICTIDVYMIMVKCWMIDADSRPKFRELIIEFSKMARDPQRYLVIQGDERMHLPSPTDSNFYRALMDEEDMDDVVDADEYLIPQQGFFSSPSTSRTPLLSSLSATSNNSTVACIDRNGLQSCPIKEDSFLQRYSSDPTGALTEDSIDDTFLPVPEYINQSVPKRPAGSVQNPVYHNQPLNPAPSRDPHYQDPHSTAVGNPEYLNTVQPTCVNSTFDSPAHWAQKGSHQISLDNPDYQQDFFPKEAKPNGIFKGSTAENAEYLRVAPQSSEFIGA

[5] = species on record: Homo sapiens; test: Inhibition of MAPK-mediated ERK phosphorylation at Thr202/Tyr204 in human SK-MEL-28-PR30 cells at 1 uM after 24 hrs by Western blotting analysis; format: cell-based
Procedure, shortened: (§1)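 Time-course western blot with treatment at 1.0 μM. SK-MEL-28-PR30 or WiDr cells exposed for 2, 24 and 48 h. RIPA lysates quantified by BCA, equal protein blotted on PVDF, and probed for phospho-ERK (T202/Y204), total ERK and GAPDH.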

[6] = species on record: Homo sapiens; test: Inhibition of MAPK-mediated ERK phosphorylation at Thr202/Tyr204 in human SK-MEL-28-PR30 cells at 1 uM after 48 hrs by Western blotting analysis; format: cell-based
Procedure, shortened: as §1

[7] = species on record: Homo sapiens; test: Effect on total EGFR protein level in human SK-MEL-28-PR30 cells after 2 hrs by Western blotting analysis; format: functional, cell-based
Procedure, shortened: (§2)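 1 × 10⁶ cells seeded overnight in 6-cm dishes, then treated 2 h with 3, 1 or 0.3 μM in fresh medium; 1‰ DMSO as control. RIPA lysates, protein quantified by BCA, equal loads run on PVDF blots. Blocked 1 h at room temperature, then probed for EGFR, phospho-EGFR (Tyr1068), ERK, phospho-ERK (T202/Y204) and GAPDH.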

[8] = system: WiDr; test: Antiproliferative activity against human WiDr cells harboring BRAF V600E mutant and EGFR after 68 hrs […]; format: functional, cell-based
[9] = molecular target: Receptor tyrosine-protein kinase erbB-2 (Homo sapiens) (UniProt P04626); test: Inhibition of ERBB2 (unknown origin) at 1 uM by KINOMEscan assay
Receptor tyrosine-protein kinase erbB-2 (Homo sapiens), sequence (P04626 whole entry): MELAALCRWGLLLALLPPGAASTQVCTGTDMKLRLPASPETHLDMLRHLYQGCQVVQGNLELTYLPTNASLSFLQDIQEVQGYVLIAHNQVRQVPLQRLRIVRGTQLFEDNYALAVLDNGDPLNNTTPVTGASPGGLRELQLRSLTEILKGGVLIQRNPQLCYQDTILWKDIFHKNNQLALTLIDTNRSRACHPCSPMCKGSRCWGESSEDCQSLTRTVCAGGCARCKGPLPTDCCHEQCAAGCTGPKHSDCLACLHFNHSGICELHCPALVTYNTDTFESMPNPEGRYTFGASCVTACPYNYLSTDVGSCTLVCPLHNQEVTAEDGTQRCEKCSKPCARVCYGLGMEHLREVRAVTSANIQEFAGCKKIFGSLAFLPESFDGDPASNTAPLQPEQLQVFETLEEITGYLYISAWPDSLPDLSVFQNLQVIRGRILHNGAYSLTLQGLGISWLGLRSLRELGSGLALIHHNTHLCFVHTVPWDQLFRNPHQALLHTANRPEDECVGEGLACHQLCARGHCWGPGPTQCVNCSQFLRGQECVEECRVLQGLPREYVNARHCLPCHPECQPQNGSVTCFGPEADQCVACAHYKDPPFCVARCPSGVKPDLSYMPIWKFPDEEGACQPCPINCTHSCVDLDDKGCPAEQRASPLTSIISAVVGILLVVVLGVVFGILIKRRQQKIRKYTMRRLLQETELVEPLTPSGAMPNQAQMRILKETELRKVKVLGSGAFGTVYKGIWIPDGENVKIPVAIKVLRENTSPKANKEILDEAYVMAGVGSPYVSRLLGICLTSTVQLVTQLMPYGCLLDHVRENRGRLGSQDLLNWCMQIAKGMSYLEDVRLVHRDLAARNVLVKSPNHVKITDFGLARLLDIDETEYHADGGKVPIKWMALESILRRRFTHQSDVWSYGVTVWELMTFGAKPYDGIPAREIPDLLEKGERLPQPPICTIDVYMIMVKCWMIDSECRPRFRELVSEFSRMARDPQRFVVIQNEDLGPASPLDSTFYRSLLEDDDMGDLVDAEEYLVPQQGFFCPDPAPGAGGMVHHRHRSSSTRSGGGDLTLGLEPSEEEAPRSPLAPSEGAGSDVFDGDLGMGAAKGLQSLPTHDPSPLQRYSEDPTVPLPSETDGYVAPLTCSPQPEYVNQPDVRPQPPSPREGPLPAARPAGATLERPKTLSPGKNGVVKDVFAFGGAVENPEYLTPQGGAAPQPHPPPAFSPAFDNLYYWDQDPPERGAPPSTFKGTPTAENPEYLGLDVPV
Procedure, shortened: (§3)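 KINOMEscan binding screen across a panel of 456 kinases (including 395 distinct wild-type kinases), with test compound at 1.0 μM.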

[10] = system: LoVo; test: Antiproliferative activity against human LoVo cells harboring wild-type BRAF after 68 hrs by […]; format: functional, cell-based
[11] = molecular target: T1, Epidermal growth factor receptor; test: Inhibition of EGFR phosphorylation at Tyr1068 in human SK-MEL-28-PR30 cells after 2 hrs by Western blotting analysis; format: cell-based
Procedure, shortened: as §2

[12] = molecular target: T1, Epidermal growth factor receptor; test: Inhibition of EGFR phosphorylation at Tyr1068 in human A375 cells after 2 hrs by Western blotting analysis; format: cell-based; details: A-375
Procedure, shortened: as §2

[13] = molecular target: T1, Epidermal growth factor receptor; test: Inhibition of EGFR phosphorylation at Tyr1068 in human HT-29 cells after 2 hrs by Western blotting analysis; format: cell-based
Procedure, shortened: as §2

[14] = species on record: Homo sapiens; test: Effect on total ERK protein level in human SK-MEL-28-PR30 cells after 2 hrs by Western blotting analysis; format: functional, cell-based
Procedure, shortened: as §2

[15] = system: WiDr; test: Inhibition of MAPK-mediated ERK phosphorylation at Thr202/Tyr204 in human WiDr cells at 1 uM after 2 to 48 hrs by Western blotting analysis; format: cell-based
Procedure, shortened: as §1

[16] = molecular target: Platelet-derived growth factor receptor beta (Homo sapiens) (UniProt P09619); test: Inhibition of PDGFRbeta (unknown origin) at 1 uM by KINOMEscan assay
Platelet-derived growth factor receptor beta (Homo sapiens), sequence (P09619 whole entry): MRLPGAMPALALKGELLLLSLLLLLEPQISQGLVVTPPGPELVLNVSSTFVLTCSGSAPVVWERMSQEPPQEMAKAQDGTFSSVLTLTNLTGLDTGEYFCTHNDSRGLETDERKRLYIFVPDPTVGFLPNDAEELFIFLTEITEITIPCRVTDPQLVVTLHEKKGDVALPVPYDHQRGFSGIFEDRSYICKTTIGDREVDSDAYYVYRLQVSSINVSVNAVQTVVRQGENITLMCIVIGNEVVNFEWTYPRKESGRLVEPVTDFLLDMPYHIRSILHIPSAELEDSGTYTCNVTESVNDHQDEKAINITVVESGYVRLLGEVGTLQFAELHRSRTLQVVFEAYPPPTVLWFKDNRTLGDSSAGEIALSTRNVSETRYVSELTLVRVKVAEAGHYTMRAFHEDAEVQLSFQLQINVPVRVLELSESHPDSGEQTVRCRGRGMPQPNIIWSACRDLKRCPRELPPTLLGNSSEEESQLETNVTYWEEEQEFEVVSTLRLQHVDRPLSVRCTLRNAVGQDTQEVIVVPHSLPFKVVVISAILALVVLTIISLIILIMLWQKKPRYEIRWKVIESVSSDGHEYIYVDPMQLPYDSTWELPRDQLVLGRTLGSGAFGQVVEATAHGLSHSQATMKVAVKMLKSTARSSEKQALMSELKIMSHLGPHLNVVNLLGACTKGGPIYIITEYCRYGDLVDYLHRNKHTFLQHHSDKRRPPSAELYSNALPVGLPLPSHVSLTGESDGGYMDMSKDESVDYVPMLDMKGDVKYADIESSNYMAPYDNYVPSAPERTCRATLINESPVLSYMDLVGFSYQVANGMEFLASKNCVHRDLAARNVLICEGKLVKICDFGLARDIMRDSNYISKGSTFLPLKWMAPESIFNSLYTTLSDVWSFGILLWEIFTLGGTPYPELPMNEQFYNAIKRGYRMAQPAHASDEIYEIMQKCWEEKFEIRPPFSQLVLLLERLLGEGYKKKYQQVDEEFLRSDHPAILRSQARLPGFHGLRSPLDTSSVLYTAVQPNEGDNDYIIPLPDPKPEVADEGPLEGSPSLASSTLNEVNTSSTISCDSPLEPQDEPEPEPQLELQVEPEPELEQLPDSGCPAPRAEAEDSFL
Procedure, shortened: as §3

[17] = system: A-375; test: Inhibition of MAPK-mediated ERK phosphorylation at Thr202/Tyr204 in human A375 cells after 2 hrs by Western blotting analysis; format: cell-based
Procedure, shortened: as §2

[18] = system: WiDr; test: Inhibition of MAPK-mediated ERK phosphorylation at Thr202/Tyr204 in human WiDr cells after 2 hrs by Western blotting analysis; format: cell-based
Procedure, shortened: as §2

[19] = molecular target: T1, Epidermal growth factor receptor; test: Inhibition of EGFR phosphorylation at Tyr1068 in human WiDr cells after 2 hrs by Western blotting analysis; format: cell-based
Procedure, shortened: as §2

[20] = molecular target: Receptor tyrosine-protein kinase erbB-4 (Homo sapiens) (UniProt Q15303); test: Inhibition of ERBB4 (unknown origin) at 1 uM by KINOMEscan assay
Procedure, shortened: as §3

[21] = system: COLO 205; test: Antiproliferative activity against human COLO205 cells harboring BRAF V600E mutant and EGFR after 68 hrs by MTS assay; format: functional, cell-based; details: COLO 205, 68 h
[22] = system: HCT-116; test: Antiproliferative activity against human HCT116 cells harboring wild-type BRAF and EGFR after 68 hrs […]; format: functional, cell-based; details: HCT-116, 68 h
[23] = species on record: Homo sapiens; test: Inhibition of MAPK-mediated ERK phosphorylation at Thr202/Tyr204 in human SK-MEL-28-PR30 cells after 2 hrs by Western blotting analysis; format: cell-based
Procedure, shortened: as §2

[24] = system: HT-29; test: Antiproliferative activity against human HT-29 cells harboring BRAF V600E mutant and EGFR after 68 hrs […]; format: functional, cell-based; details: HT-29, 68 h
[25] = system: HT-29; test: Inhibition of MAPK-mediated ERK phosphorylation at Thr202/Tyr204 in human HT-29 cells after 2 hrs by Western blotting analysis; format: cell-based
Procedure, shortened: as §2

Serine/threonine-protein kinase B-raf, sequence (P15056 2-766 V600E limits assumed): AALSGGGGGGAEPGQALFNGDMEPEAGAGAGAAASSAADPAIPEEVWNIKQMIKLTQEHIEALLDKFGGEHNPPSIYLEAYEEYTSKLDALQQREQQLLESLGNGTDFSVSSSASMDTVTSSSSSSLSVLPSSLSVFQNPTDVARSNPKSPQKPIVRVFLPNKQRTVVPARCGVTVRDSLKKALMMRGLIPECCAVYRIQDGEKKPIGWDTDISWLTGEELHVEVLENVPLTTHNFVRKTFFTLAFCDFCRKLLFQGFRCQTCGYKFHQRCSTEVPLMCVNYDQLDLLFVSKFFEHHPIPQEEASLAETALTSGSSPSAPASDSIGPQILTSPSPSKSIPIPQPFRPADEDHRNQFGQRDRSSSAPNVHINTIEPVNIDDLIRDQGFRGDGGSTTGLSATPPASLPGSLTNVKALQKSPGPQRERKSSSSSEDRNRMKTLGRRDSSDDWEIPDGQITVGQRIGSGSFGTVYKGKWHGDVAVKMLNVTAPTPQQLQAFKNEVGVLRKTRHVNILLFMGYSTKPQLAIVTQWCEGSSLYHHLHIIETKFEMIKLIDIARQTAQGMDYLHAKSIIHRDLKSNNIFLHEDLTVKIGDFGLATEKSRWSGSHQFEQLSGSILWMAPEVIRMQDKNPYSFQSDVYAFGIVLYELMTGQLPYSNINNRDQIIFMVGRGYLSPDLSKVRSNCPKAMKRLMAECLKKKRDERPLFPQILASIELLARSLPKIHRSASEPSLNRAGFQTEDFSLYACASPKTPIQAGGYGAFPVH

| SMILES | IC50 [1] | IC50 [2] | IC50 [3] | IC50 [4] | other results |
| --- | --- | --- | --- | --- | --- |
| Cc1ccc(C(=O)Nc2ccc(CN3CCN(C)CC3)c(C(F)(F)F)c2)cc1NC(=O)c1ccc2[nH]ccc2c1 | 4430 nM | 220 nM | 3040 nM | > 10000 nM | – |
| Cc1ccc(C(=O)Nc2ccc(CN3CCN(C)CC3)c(C(F)(F)F)c2)cc1NC(=O)c1cnc(NC2CCCC2)nc1 | 2040 nM | 230 nM | 1240 nM | 33 nM | – |
| CCCS(=O)(=O)Nc1ccc(F)c(C(=O)c2c[nH]c3ncc(-c4ccc(Cl)cc4)cc23)c1F [VEMURAFENIB] | 480 nM | – | > 20000 nM | – | inhibition [5]: inactive; inhibition [6]: inactive |
| Cc1ccc(C(=O)Nc2ccc(CN3CCN(C)CC3)c(C(F)(F)F)c2)cc1NC(=O)c1ccccc1 | 6910 nM | 240 nM | 5030 nM | > 10000 nM | – |
| Cc1ccc(C(=O)Nc2ccc(CN3CCN(C)CC3)c(C(F)(F)F)c2)cc1NC(=O)c1cncnc1 | > 20000 nM | 670 nM | > 20000 nM | 1920 nM | – |
| Cc1ccc(C(=O)Nc2ccc(CN3CCN(C)CC3)c(C(F)(F)F)c2)cc1NC(=O)c1ccc(O)nc1 | > 20000 nM | > 10000 nM | > 20000 nM | 1330 nM | – |
| Cc1ccc(C(=O)Nc2ccc(CN3CCN(C)CC3)c(C(F)(F)F)c2)cc1NC(=O)c1cccnc1 | 14000 nM | 551 nM | > 20000 nM | 550 nM | – |
| CC(C)c1ccc(C(=O)Nc2ccc(CN3CCN(C)CC3)c(C(F)(F)F)c2)cc1NC(=O)c1cnc2[nH]ccc2c1 | 2270 nM | 290 nM | 1900 nM | 160 nM | – |
| CCNc1ncc(C(=O)Nc2cc(C(=O)Nc3ccc(CN4CCN(C)CC4)c(C(F)(F)F)c3)ccc2C)cn1 | 1090 nM | 510 nM | 2400 nM | 130 nM | – |
| Cc1ccc(C(=O)Nc2ccc(CN3CCN(C)CC3)c(C(F)(F)F)c2)cc1NC(=O)c1cnc(NC2CCCCC2)nc1 | 2380 nM | 37 nM | 2730 nM | 47 nM | – |
| Cc1ccc(C(=O)Nc2ccc(CN3CCN(C)CC3)c(C(F)(F)F)c2)cc1NC(=O)c1ccccn1 | > 20000 nM | 573 nM | 10700 nM | – | – |
| Cc1ccc(C(=O)Nc2ccc(CN3CCN(C)CC3)c(C(F)(F)F)c2)cc1NC(=O)c1cnc(NC(C)C)nc1 | 1730 nM | 340 nM | 860 nM | 43 nM | – |
| Cc1ccc(C(=O)Nc2ccc(CN3CCN(C)CC3)c(C(F)(F)F)c2)cc1NC(=O)c1cnc(NC2CC2)nc1 | 2960 nM | 390 nM | 1440 nM | 44 nM | – |
| Cc1ccc(C(=O)Nc2ccc(CN3CCN(C)CC3)c(C(F)(F)F)c2)cc1NC(=O)c1cnccn1 | > 20000 nM | 280 nM | > 20000 nM | 3900 nM | – |
| Cc1ccc(C(=O)Nc2ccc(CN3CCN(C)CC3)c(C(F)(F)F)c2)cc1NC(=O)c1cnc(Nc2ccccc2)nc1 | 1700 nM | 210 nM | 900 nM | 6 nM | – |
| CNc1ncc(C(=O)Nc2cc(C(=O)Nc3ccc(CN4CCN(C)CC4)c(C(F)(F)F)c3)ccc2C)cn1 | > 20000 nM | 290 nM | 2750 nM | 120 nM | – |
| Cc1ccc(C(=O)Nc2ccc(CN3CCN(C)CC3)c(C(F)(F)F)c2)cc1NC(=O)c1cnc(N)nc1 | 1840 nM | 410 nM | 1890 nM | 43 nM | – |
| Cc1ccc(C(=O)Nc2ccc(CN3CCN(C)CC3)c(C(F)(F)F)c2)cc1NC(=O)c1cnc2[nH]ccc2c1 | 130 nM | 51 nM | 450 nM | 8 nM | inhibition [7]: Dose-dependent effect; IC50 [8]: 670 nM; inhibition [9]: Active; IC50 [10]: 170 nM; inhibition [11]: Dose-dependent effect; inhibition [12]: Dose-dependent effect; inhibition [13]: Dose-dependent effect; inhibition [14]: Dose-dependent effect; inhibition [15]: Active; inhibition [16]: Active; inhibition [17]: Dose-dependent effect; inhibition [18]: Dose-dependent effect; inhibition [6]: Active; inhibition [19]: Dose-dependent effect; inhibition [20]: Active; IC50 [21]: 220 nM; IC50 [22]: 1330 nM; inhibition [23]: Dose-dependent effect; IC50 [24]: 480 nM; inhibition [25]: Dose-dependent effect |
| Cc1ccc(C(=O)Nc2ccc(CN3CCN(C)CC3)c(C(F)(F)F)c2)cc1NC(=O)c1cnc2[nH]ncc2c1 | 540 nM | 48 nM | 780 nM | 30 nM | IC50 [8]: 1350 nM; IC50 [10]: 480 nM; IC50 [21]: 360 nM; IC50 [22]: 1380 nM; IC50 [24]: 780 nM |
| CCc1ccc(C(=O)Nc2ccc(CN3CCN(C)CC3)c(C(F)(F)F)c2)cc1NC(=O)c1cnc2[nH]ccc2c1 | 910 nM | 360 nM | 490 nM | 99 nM | – |
| CN1CCN(Cc2ccc(NC(=O)c3cccc(NC(=O)c4cnc5[nH]ccc5c4)c3)cc2C(F)(F)F)CC1 | 1070 nM | 48 nM | 1730 nM | 680 nM | – |
| Cc1ccc(C(=O)Nc2ccc(CN3CCN(C)CC3)c(C(F)(F)F)c2)cc1NC(=O)c1cnc(N(C)C)nc1 | 6960 nM | 300 nM | 2490 nM | 5540 nM | – |
| Cc1ccc(C(=O)Nc2ccc(CN3CCN(C)CC3)c(C(F)(F)F)c2)cc1NC(=O)c1ccncc1 | > 20000 nM | 110 nM | > 20000 nM | > 10000 nM | – |
